# CHRM4 PAM: human M4 muscarinic receptor positive allosteric modulators, primary screen, CHO-K1 cells, Fluo-8 calcium fluorescence. Muscarinic acetylcholine receptor M4 (Homo sapiens), P08173. CHO-K1 hM4/Gqi5, ACh EC20; 0% = ACh EC20, 100% = maximal ACh. activation, % at 3 µM. 0.4% of 360,000 active;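 active = activation above its plate's cutoff, the mean activation of sample wells plus 3 SD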
# M4 ag: human M4 muscarinic receptor agonists, primary screen, CHO-K1 cells, Fluo-8 calcium fluorescence. CHO-K1 hM4/Gqi5; vehicle 0%, full acetylcholine response 100%. Muscarinic acetylcholine receptor M4 (Homo sapiens), P08173. activation, % at 3 µM. 0.14% of 360,000 active;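 active = activation above the run mean over all test wells plus 3 SD, cut at about 32% in these data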;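 note: peak over basal fluorescence ratio per well then scaled between controls; 0% = DMSO wells and 100% = acetylcholine at EC100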
# CHRM5 antagonist: human M5 muscarinic receptor antagonists, primary screen, CHO cells, Fluo-8 calcium fluorescence. Muscarinic acetylcholine receptor M5 (Homo sapiens), P08912. CHO-hM5 cells, ACh EC80. inhibition, % at 3 µM. 0.59% of 360,000 active. AID 624040, 2012;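 active = inhibition above a per-plate cutoff, the mean of that plate's test compounds plus 3 SD, cut at about 27% in these data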;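 note: 0% = acetylcholine EC80 with DMSO and 100% = DMSO without agonist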
# Target sequence (P08912 whole entry, looked up): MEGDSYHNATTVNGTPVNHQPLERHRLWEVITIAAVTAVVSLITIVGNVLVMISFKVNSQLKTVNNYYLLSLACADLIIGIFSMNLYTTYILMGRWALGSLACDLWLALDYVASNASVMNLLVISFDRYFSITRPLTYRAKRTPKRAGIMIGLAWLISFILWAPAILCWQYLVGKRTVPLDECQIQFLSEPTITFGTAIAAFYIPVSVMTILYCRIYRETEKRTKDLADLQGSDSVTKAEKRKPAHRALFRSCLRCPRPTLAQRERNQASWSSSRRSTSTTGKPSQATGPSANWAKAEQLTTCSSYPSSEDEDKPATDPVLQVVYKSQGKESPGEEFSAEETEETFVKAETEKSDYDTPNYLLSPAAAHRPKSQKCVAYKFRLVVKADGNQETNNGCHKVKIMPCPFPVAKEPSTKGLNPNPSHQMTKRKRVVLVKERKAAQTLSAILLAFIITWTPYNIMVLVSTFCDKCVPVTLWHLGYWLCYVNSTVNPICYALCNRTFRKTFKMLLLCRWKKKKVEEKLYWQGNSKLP
# M4 antag: human M4 muscarinic receptor antagonists, primary screen, CHO cells, Fluo-8 calcium fluorescence; CHO-hM4 cells, ACh EC80; Muscarinic acetylcholine receptor M4 (Homo sapiens), P08173; 0.73% of 360,000 active; inhibition, % at 3 µM;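 active = inhibition above its plate's cutoff, the mean inhibition of sample wells plus 3 SD, cut at about 27% in these data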;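 note: 0% = acetylcholine EC80 with DMSO and 100% = DMSO without agonist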
# M5 PAM: human M5 muscarinic receptor positive allosteric modulators, primary screen, CHO-K1 cells, Fluo-8 calcium fluorescence; 0.3% of 360,000 active; activation, % at 3 µM; Muscarinic acetylcholine receptor M5 (Homo sapiens), P08912; CHO-K1 hM5, ACh EC20 PAM; 0% = ACh EC20, 100% = ACh EC100;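 active = activation above the run cutoff, the mean activation of all test compounds plus 3 SD, cut at about 18% in these data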
#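 system = human M5 receptor in CHO-K1 cells | reagent = EC20 acetylcholine as agonist stimulus | compound dosing = single-point, 3 µM nominal | incubation = Fluo-8 loading 80 min at 37 °C plus 30 min room temperature | detection = Fluo-8 calcium dye fluorescence, kinetic read | benchmarks = low control EC20 acetylcholine (0%), high control EC100 acetylcholine (100%)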
# CHRM5 agonist: human M5 muscarinic receptor agonists, primary screen, CHO-K1 cells, Fluo-8 calcium fluorescence; activation, % at 3 µM; 0.19% of 360,000 active; CHO-K1 hM5 cells; 0% DMSO wells, 100% maximal acetylcholine response; Muscarinic acetylcholine receptor M5 (Homo sapiens), P08912; AID 624037, 2012;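 active = activation above the run's mean over test compounds plus 3 SD, cut at about 23% in these data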;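 note: signal is peak over basal fluorescence ratio across the kinetic read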
# Starred values were filed as active, the others as inactive; ! = not confirmed by another sample. The list is not random: actives were taken first. Their share in the collection is about 1.8%.
SMILES,CHRM4 PAM,M4 ag,CHRM5 antagonist,M4 antag,M5 PAM,CHRM5 agonist
COCCCOc1ccnc(CS(=O)c2nc3ccccc3[nH]2)c1C (stereo unspecified),-1,4,-4,-33,-4,0
Nc1cc([N+](=O)[O-])ccc1Nc1ccc(O)cc1,-12,5,32*,6,-13,-4
COc1ccc(OC)c(NC(=O)c2sc3ncnc(N4CCN(c5ccccn5)CC4)c3c2C)c1,19*,1,-1,-22,4,-2
CCN1C(=NCc2ccco2)N[C@@H](c2cccc(C(F)(F)F)c2)C(C(=O)OC)=C1C,2,3,20,27*,-6,-3
CC12C=CC(=O)C=C1CCC1C2C(O)CC2(C)C1CCC2(O)C(=O)CO (stereo unspecified),-17,1,15,88*,-18,-1
Cc1cc(=O)[nH]c2c1c(-c1ccccc1)nn2C,-16,0,-5,100*,7,-1
CCNC(=O)CC1C(=O)N(c2ccccc2)C(=O)N1CCC(C)C (stereo unspecified),25*,0,8,-4,5,-2
CC(=O)OCC(=O)[C@@]1(O)CC[C@H]2[C@@H]3CCC4=CC(=O)C=C[C@]4(C)[C@H]3[C@@H](O)C[C@@]21C,3,1,-4,-1,2,2
Cc1ccc(NC(=O)C(C)N2C(=O)c3ccccc3C2=O)cc1C (stereo unspecified),-3,1,25,-2,3,-8
CCOC(=O)c1c(NC(=O)COC(=O)c2ccccc2NC)sc(C(=O)N(C)C)c1C,-4,2,16,-2,0,-4
COC(=O)c1ccc2nc(-c3ccc(F)cc3)c(Cc3cccc(F)c3)n2c1,-10,4,36*,6,-24,-5
Fc1ccc(-c2cc3nc(-c4ccccc4)cc(N4CCN(CCN5CCOCC5)CC4)n3n2)cc1,-11,33*,14,11,-10,6
CC(=O)Nc1ccc(Nc2ncnc3c2cnn3-c2ccccc2)cc1,21,6,5,28*,0,-1
COC(=O)c1ccc(NC(=O)Nc2ccc([N+](=O)[O-])cc2)cc1,-9,18,35*,14,-23,4
CCOC(=O)C1CCN(C(=O)COC(=O)/C=C/c2ccccc2)CC1,9,2,-3,-13,3,7
O=C(/C=C/c1cn(-c2ccccc2)nc1-c1ccccc1)Nc1ccc(C(=O)O)cc1,-39,0,10,71*,-22,-4
COc1ccccc1-c1noc(CCC(=O)Nc2cc(C(F)(F)F)ccc2Cl)n1,24,2,2,31*,19*,0
Cn1nc(C(C)(C)C)cc1C(=O)NCc1ccc2c(c1)OCO2,-9,13,29*,10,-11,5
CCC(C)Sc1cccc(-c2nc3cc(C)ccn3c2NCc2ccccc2)c1 (stereo unspecified),-12,8,17,44*!,-26,-7
FC(F)(F)c1cccc(NC(=S)Nc2ccc(Cl)c(Cl)c2)c1,-1,6,6,3,-6,8
Cc1cc(C)c(NC(=O)COC(=O)C2CCCCC2)c(C)c1,0,0,-1,-1,4,1
CN(C)CCN=Cc1c(O)n(-c2ccc(S(=O)(=O)N3CCOCC3)cc2)c(=O)c2ccccc12,3,0,1,-5,-1,-2
COc1ccc(N2CCN(c3ccc(NC(=O)c4ccc5c(c4)OCO5)cc3C#N)CC2)cc1,29*,1,-2,-10,7,-2
O=C(CNS(=O)(=O)c1ccc(F)cc1)N1CCN(c2ccccc2)CC1,2,2,6,27*,-4,2
COc1ccccc1NC(=O)c1cc2cc(Br)ccc2cc1O,-19,33*,37*,28*,-18,6
SMILES,CHRM4 PAM,M4 ag,CHRM5 antagonist,M4 antag,M5 PAM,CHRM5 agonist
COc1ccc2c(c1)CCc1cn3nc(C)cc3nc1-2,9,-1,-12,-22,19*,-5
COC(=O)c1ccc(CN2C(=O)NC(CC(C)C)C2=O)cc1 (stereo unspecified),10,5,7,-3,3,-1
COc1ccc(C(=O)COC(=O)c2cnc(C)cn2)cc1OC,-1,2,10,3,0,1
CC(OC(=O)c1cc(S(=O)(=O)N2CCOCC2)ccc1F)C(=O)NCc1ccc2c(c1)OCO2 (stereo unspecified),4,2,4,-8,-2,3
Cc1ccc(C)c(CNc2ccc(S(=O)(=O)N3CCCCC3)cc2)c1,-1,3,8,-9,-9,0
NNC(=S)Nc1cccc(-c2n[nH]c(=S)o2)c1,-2,1,-5,5,8,2
CC(Sc1ccc(S(=O)(=O)N2CCN(C)CC2)cn1)C(=O)NC1CCCCC1 (stereo unspecified),4,1,4,0,6,-1
O=S1(=O)CC(O)C(Nc2ccccc2)C1 (stereo unspecified),26*,0,-8,-4,42*,-6
COc1ccc(CC(=O)Oc2ccc(F)c(F)c2)cc1S(=O)(=O)N1CCOCC1,4,2,-4,-8,1,-1
Cc1sc(NC(=O)c2cccs2)c(C(N)=O)c1C,18*,1,-3,-1,4,0
COc1ccc(/C=N/N=C2/NC(=O)C(CC(=O)O)S2)cc1OS(=O)(=O)c1ccccc1 (stereo unspecified),-1,-1,7,-2,-4,2
COc1ccccc1CCNC(=O)c1ccc(Br)s1,-7,2,-3,5,-3,-7
O=c1oc2cc(O)ccc2cc1-c1nc2ccccc2o1,-14,41*,20,22,-21,27*
COc1ccc(-[n+]2c(C)cc(/C=C3\Sc4ccccc4N3C)cc2C)cc1,-23,10,48*,50*,-23,6
O=C(Nc1c(F)cccc1F)c1cnc(N2CCN(c3ccccn3)CC2)c2ccccc12,-15,19,14,4,-20,0
COc1ccc(-c2nc3c(C)cc(Br)cn3c2Cc2ccsc2)cc1OC,3,2,5,-6,1,0

# Bioassay records from PubChem.
